From PubChem BioAssay
The list is not random: actives were taken first. Their share in the collection is about 0.57%.
GASC-1 inh: inhibitors of human GASC-1 (JMJD2C) demethylase; Q9H3R0; GST-JMJD2C(1-420) H3K9me3 demethylation, DELFIA europium; inhibition, % at 2.35 µM; actives 0.069% (n = 330,000);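 active = more than half of a compound's replicate wells show inhibition beyond 50%, single wells judged on their own value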;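 note: signal counts dimethyl H3K9 product captured on neutravidin plate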
VLA-4 inh: inhibition in a human VLA-4 binding assay | VLA-4 expressing cells, ligand binding flow cytometry | actives 0.2% (n = 330,000) | AID 2557 | P13612 | inhibition, % (about 7 µM as worked out from the volumes in the protocol); in the data active = inhibition above about 50%
Target sequence (P13612 whole entry, looked up): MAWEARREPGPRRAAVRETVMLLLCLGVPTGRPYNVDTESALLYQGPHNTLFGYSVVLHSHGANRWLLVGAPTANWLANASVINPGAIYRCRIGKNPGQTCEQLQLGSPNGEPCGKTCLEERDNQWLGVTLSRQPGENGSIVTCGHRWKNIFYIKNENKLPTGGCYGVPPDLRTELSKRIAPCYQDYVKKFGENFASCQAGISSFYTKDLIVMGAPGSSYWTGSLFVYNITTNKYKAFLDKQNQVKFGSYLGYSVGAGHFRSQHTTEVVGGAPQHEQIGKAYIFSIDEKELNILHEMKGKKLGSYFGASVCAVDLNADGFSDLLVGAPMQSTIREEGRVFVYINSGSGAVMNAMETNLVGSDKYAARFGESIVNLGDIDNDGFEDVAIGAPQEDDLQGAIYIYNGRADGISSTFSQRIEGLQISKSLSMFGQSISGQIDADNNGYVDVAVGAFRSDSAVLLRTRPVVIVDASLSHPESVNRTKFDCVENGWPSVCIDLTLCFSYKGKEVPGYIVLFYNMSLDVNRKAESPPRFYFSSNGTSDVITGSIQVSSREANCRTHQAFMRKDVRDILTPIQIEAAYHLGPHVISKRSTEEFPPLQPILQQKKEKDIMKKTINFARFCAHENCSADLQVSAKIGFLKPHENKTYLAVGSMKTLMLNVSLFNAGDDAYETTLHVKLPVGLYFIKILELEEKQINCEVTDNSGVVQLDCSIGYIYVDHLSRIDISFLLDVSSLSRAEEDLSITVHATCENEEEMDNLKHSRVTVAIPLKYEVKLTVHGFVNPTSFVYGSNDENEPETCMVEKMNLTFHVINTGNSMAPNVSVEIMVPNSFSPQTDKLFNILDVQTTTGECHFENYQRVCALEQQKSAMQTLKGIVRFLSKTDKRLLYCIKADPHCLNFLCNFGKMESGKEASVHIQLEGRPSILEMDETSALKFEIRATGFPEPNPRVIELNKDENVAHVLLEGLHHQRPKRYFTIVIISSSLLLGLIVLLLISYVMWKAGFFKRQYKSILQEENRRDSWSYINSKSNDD
p-CIP stab down: p/CIP protein destabilization; Q05BA5; F442A p/CIP-EGFP cells, EGFP fluorescence, 16 h; decrease of EGFP signal, % at 10 µM; actives 0.01% (n = 290,000); AID 1984;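 active = EGFP signal decrease of at least 30% at 10 µM or well 3 SD below plate mean, unless failing retest; inactive = the rest, including hits failing retest or dose response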
Arr AP2 block: blocks beta-arrestin peptide binding to AP2 adaptin; inhibition, % at 10 µM; actives 0.31% (n = 340,000); FITC-arrestin peptide / GST-AP2 beads, flow cytometry; AP2 beta2 appendage carries R879A mutation; AID 504490;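 active = inhibition above a set limit, near 3 SD of compounds lacking own fluorescence, cut at about 54% in these data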
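System: GST-AP2 R879A glutathione beads | Also added: FITC-arrestin peptide, 50 nM | Times: 12 min plus 1 h, RT | Signal: Bead flow cytometry, FITC channel | Buffer or medium: PBS with 0.05% Tween 20 and 0.1% BSA | Read-out basis: Percent drop in bead-associated FITC signal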
VLA-4 mod pick: human VLA-4 allosteric modulation in cherry picked compounds. shares compounds with VLA-4 inh. U937 cells, HUTS-21 LIBS mAb binding, flow cytometry; LDV ligand present at threefold Kd. inhibition, % at 6.7 µM. actives 2% (n = 1,300); in the data active = inhibition above about 40%
Of the large screens only hits and unclear results are named; the others gave an inactive call (follow-up assays come after a bar, where shown).

CCOc1cccc(N2C(=O)CC(N(CCc3ccc(OC)c(OC)c3)C(=O)CC)C2=O)c1 (stereo not drawn)	none | VLA-4 mod pick inactive
Cc1ccc(NC(=O)CSc2nn(-c3ccccc3)c(=S)s2)cc1S(=O)(=O)N(C)C	none | VLA-4 mod pick inactive
Cc1c(NC(=O)CCC(=O)N2CCCCC2)c(=O)n(-c2ccccc2)n1C	none | VLA-4 mod pick inactive
O=CC1=C(N2CCOCC2)/C(=C\c2ccccc2)CC1	none
COC(=O)[C@]1(Cc2ccccc2)N[C@H](CN(C)C(C)=O)[C@@H]2C(=O)N(Cc3ccccc3)C(=O)[C@@H]21	none (no result: GASC-1 inh, p-CIP stab down) | VLA-4 mod pick inactive
CS(=O)c1nc(-c2ccc(Br)cc2)cc(-c2ccccc2)c1C#N (stereo not drawn)	VLA-4 inh 59 | VLA-4 mod pick 41
Cc1cccc(-n2c(Cc3cc(=O)[nH]c(=O)[nH]3)nnc2SCC(=O)N2CCCCC2)c1	VLA-4 inh 54 | VLA-4 mod pick inactive
Cc1c(NC(=O)c2ccccc2N(C)S(=O)(=O)c2ccccc2)c(=O)n(-c2ccccc2)n1C	none | VLA-4 mod pick inactive
COc1ccc(Cl)cc1NC(=O)Cn1c(=O)oc2ccccc21	none
CCOC(=O)c1ccc(N2C(=O)CC(N(C)CCc3ccc(OC)c(OC)c3)C2=O)cc1 (stereo not drawn)	none
Cc1ccc(NC(=O)c2cc(S(=O)(=O)N3CCCCC3)ccc2N2CCOCC2)cc1S(=O)(=O)N(C)C	none (no result: GASC-1 inh, VLA-4 inh, p-CIP stab down) | VLA-4 mod pick inactive
CCOC(=O)C1(S(=O)(=O)c2ccc(Cl)cc2)CCN(Cc2ccc(C)cc2)CC1	none | VLA-4 mod pick inactive
Cc1noc(C)c1CSCC(=O)Nc1nc2ccc(S(C)(=O)=O)cc2s1	VLA-4 inh 50 (no result: p-CIP stab down) | VLA-4 mod pick inactive
CSc1ccccc1C(=O)C1CCCN(S(=O)(=O)N(C)C)C1 (stereo not drawn)	VLA-4 inh 51.5 | VLA-4 mod pick inactive
Cc1nc2c3ccccc3n(CC#N)c(=O)n2n1	none
Cc1ccc(-c2cc(C(=O)Nc3c(C)n(C)n(-c4ccccc4)c3=O)[nH]n2)c(O)c1	none | VLA-4 mod pick inactive
CCOC(=O)c1c(NC(=O)C2c3ccccc3Oc3ccccc32)sc(C(N)=O)c1C	none | VLA-4 mod pick inactive
COCCNC(=O)/C(C#N)=C/c1cc(Br)c(O)c(OC)c1	none | VLA-4 mod pick inactive
COC(=O)c1ccc(/C=C(\C#N)C(=O)NC(C)c2ccccc2)cc1 (stereo not drawn)	none
CN(C)c1ccc(CNC(=O)C2CCN(S(=O)(=O)c3ccc4c(c3)CCCC(=O)N4)CC2)cc1	none
COC(=O)/C=C1\SC(=NC(=O)c2ccc(C)cc2)NC1=O	VLA-4 inh 51 | VLA-4 mod pick inactive
CC(C)c1ccc(C2(C)NC(=O)N(CC(=O)NC3CCCC(C)C3C)C2=O)cc1 (stereo not drawn)	VLA-4 inh 52 (no result: p-CIP stab down) | VLA-4 mod pick inactive
COc1ccc(N)cc1S(=O)(=O)Nc1ccccc1Cl	none | VLA-4 mod pick inactive
Cc1c(NC(=O)C2CC=CCC2C(=O)O)c(=O)n(-c2ccccc2)n1C (stereo not drawn)	none | VLA-4 mod pick inactive
COc1ccc(-c2noc(CCC(=O)NCCCN3CCN(c4ccc(F)cc4)CC3)n2)cc1	VLA-4 inh 57 | VLA-4 mod pick inactive
Nn1nnc2ccccc21	VLA-4 inh 56 | VLA-4 mod pick inactive
COc1cc(/C=C/c2noc(-c3ccccc3O)n2)cc(OC)c1OC	none | VLA-4 mod pick inactive
O=C1C2=C(SCCS2)C(=O)N1CCCO	none
COc1ccc(N/C(=C/[N+](=O)[O-])SC)cc1	none
O=C(O)c1cc(-c2ccc(Cl)c(Cl)c2)n(-c2ccccc2)n1	none | VLA-4 mod pick inactive
Cc1ccc(NC(=O)C2CCN(C(=O)c3ccc(Cl)cc3)CC2)nc1	none (no result: p-CIP stab down) | VLA-4 mod pick inactive
COc1ccccc1CCNC(=O)Cn1c(=O)oc2ccccc21	none
O=C(c1cnc2nc3ccccc3n2c1)c1cc(F)ccc1O	none
Cc1ccccc1C(=O)N1CCC(C(=O)Nc2ccccc2Cl)CC1	none | VLA-4 mod pick inactive
COc1ccc(C)cc1NC(=O)NCc1ccc(F)cc1	none | VLA-4 mod pick inactive
COc1cc(NC(=O)c2cc(S(=O)(=O)N3CCCCC3)ccc2N2CCOCC2)cc(OC)c1OC	none (no result: GASC-1 inh, VLA-4 inh, p-CIP stab down) | VLA-4 mod pick inactive
Cc1ccc(NS(=O)(=O)c2ccc3c(c2)CC(=O)N3)cc1F	none (no result: p-CIP stab down) | VLA-4 mod pick inactive
CCOC(=O)CC1=NN(c2ccccc2)C(=O)/C1=C\c1ccc(OC)cc1OC	none
COc1ccc(C2CC(=O)Nc3cc(OC)c(OC)cc32)cc1Br (stereo not drawn)	none | VLA-4 mod pick inactive
CCOC(=O)[C@H]1[C@H]2COc3ccc(Br)cc3[C@@H]2N2C(=O)c3ccc(C)cc3NC(=O)[C@@]12C	none (no result: VLA-4 inh, p-CIP stab down)
COC(=O)c1c(C(=O)OC)c(-c2ccc(F)cc2)n2c1CS(=O)(=O)C2	GASC-1 inh inconclusive | VLA-4 mod pick inactive
COc1ccccc1CNC(=O)CN(C)S(=O)(=O)c1ccc(F)cc1	none | VLA-4 mod pick inactive
CN1C(=O)CSc2ccc(C(=O)O)cc21	none
COc1ccc([C@@H]2CC=C(C(=O)O)[C@H](c3ccc(Br)cc3)N2S(=O)(=O)c2ccc(C)cc2)cc1OC	none (no result: p-CIP stab down)
CC(C)(C)c1ccc(C(=O)NCCCN2CCN(CCCNC(=O)c3ccc(C(C)(C)C)cc3)CC2)cc1	none | VLA-4 mod pick inactive
COc1nc(C)nc2c1sc1nc3c(cc12)COC(C)(C)C3	none
Cc1cc(C)cc(NC(=S)N2CCC(N(C)CC3CCCO3)CC2)c1 (stereo not drawn)	none
CC(C)[C@H](NC(=O)c1ccccc1)C(=O)OCC(=O)NCC1CCCO1 (stereo partly drawn)	none (no result: p-CIP stab down)
O=C(NC1CCCC1)C(c1ccc(F)cc1)N(C(=O)c1csnn1)c1ccccc1F (stereo not drawn)	none
CCOc1ccccc1/C=C(/C#N)C(N)=O	none | VLA-4 mod pick inactive
CCc1nc(N)nc2c1C(=O)CC(C)(C)C2	none
CCC(=O)N(Cc1ccc(S(N)(=O)=O)cc1)C1CC(=O)N(c2ccc(OC)cc2)C1=O (stereo not drawn)	none | VLA-4 mod pick inactive
CCN(CC(=O)NCc1cccs1)C(=O)COc1cccc(C(F)(F)F)c1	none (no result: p-CIP stab down)
COc1ccc(OCCNC2CCCC2)cc1	none
COC(=O)c1ccc(NC(=S)N2CCC(C(N)=O)CC2)cc1	none | VLA-4 mod pick inactive
O=C(N1CCN(c2ccccn2)CC1)N1c2ccccc2Sc2ccccc21	VLA-4 inh 67 | VLA-4 mod pick inactive
COCCN(Cc1cc2cc3c(cc2nc1Cl)OCO3)C(=O)Nc1ccc(OC)cc1	VLA-4 inh 54 | VLA-4 mod pick inactive
CCOc1ccc(C(=O)Nc2cc(NC(=O)c3ccc(OCC)c(Cl)c3)cc(C(=O)O)c2)cc1Cl	none (no result: VLA-4 inh)
Cc1ccccc1NC(=O)CSc1nnc(CNC(=O)c2ccc3c(c2)OCO3)n1C	none
CCc1ccc(NC(=O)CNS(=O)(=O)c2c(C)noc2C)cc1	none
Cc1ccc(C(=O)/C=C\C(=O)c2ccc(C)cc2)cc1	VLA-4 inh 68 | VLA-4 mod pick inactive
O=C(OCc1nc2ccccc2s1)c1cnccn1	none
